Data published in ChEMBL document CHEMBL1146375, “Synthetic studies on novel benzimidazolopeptides with antimicrobial, cytotoxic and anthelmintic potential” (2007).
≈ marks a conversion by molar mass, not a printed value. Residues, ends and D or L forms follow the SMILES beside them. *: point of attachment. X1 = Cc1cc2nc(-c3ccc(O)c(C(=O)*)c3)[nH]c2cc1C

Columns and labels:
[1] = test system: Pontoscolex corethrurus; test: Anthelmintic activity against Pontoscolex corethrurus ICARBC 408 assessed as mean death time; format: functional
Outline: (§1)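 Earthworms exposed to test suspensions at 2 mg mL−1, prepared by triturating compound with Tween 80 (0.5%) and distilled water, stirring 30 min, then diluting to 0.2% w/v. Mebendazole suspension was made the same way. Death was confirmed by moving worms into 50 °C warm water and looking for movement. Mean death time (min) taken from triplicate sets.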

[2] = Growth inhibition of DLA cells at 31.25 ug/mL after 3 hrs; format: functional; conditions: Mus musculus
Outline: (§2)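 DLA and EAC cells passaged intraperitoneally in albino mice, harvested after 15–20 days and adjusted to 1 × 10⁶ cells/mL. Dilutions in Dulbecco's medium (500–31.25, some down to 3.91 µg/mL; 5-FU reference) mixed 1:1 with cells and held 3 h at 37 °C. Trypan blue exclusion gave % growth inhibition; CTC50 by graphical extrapolation.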

[3] = test system: Bacillus subtilis; test: Antibacterial activity against Bacillus subtilis NCIM 2063 after 18 hrs by tube dilution method; format: functional; conditions: NCIM 2063, 18 h
Outline: (§3)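 Tube dilution MIC. Stock diluted in sterile broth to seven concentrations from 200 to 3.1 […]. Each tube inoculated with one loopful of test bacterium and incubated 18 h at 37 °C. MIC read from presence or absence of growth.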

[4] = test system: Bacillus subtilis; test: Antibacterial activity against Bacillus subtilis NCIM 2063 after 18 hrs by disc diffusion method; format: functional
Outline: (§4)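 Modified Kirby-Bauer disc diffusion. Plates inoculated with spore suspension (about 6 × 10⁴ spores mL^-1). Sterile 6 mm paper discs carried test samples at 10 mg mL^-1; ciprofloxacin disc as reference, DMF disc as negative control. Plates held 18 h at 37 °C. Inhibition zone diameters (mm) averaged over triplicate sets.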

[5] = Growth inhibition of EAC cells after 3 hrs; format: functional; conditions: Mus musculus, Ehrlich; outline: as §2
[6] = test system: Pseudomonas aeruginosa; test: Antibacterial activity against Pseudomonas aeruginosa NCIM 2034 after 18 hrs by tube dilution method; format: functional; conditions: NCIM 2034, 18 h; outline: as §3
[7] = test system: Escherichia coli; test: Antibacterial activity against Escherichia coli NCIM 2065 after 18 hrs by tube dilution method; format: functional; conditions: NCIM 2065, 18 h
[8] = Growth inhibition of EAC cells at 7.81 ug/mL after 3 hrs; format: functional; conditions: Mus musculus, Ehrlich; outline: as §2
[9] = Anthelmintic activity against Megascoplex konkanensis ICARBC 211 assessed as mean death time; format: functional
Outline: (§5)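 Earthworms exposed to test suspensions at 2 mg mL^-1 (0.2% w/v), made by triturating compound with Tween 80 (0.5%) and distilled water, then mechanically stirred 30 min. Mebendazole suspension prepared alike as reference. Paralysis and death times recorded; death confirmed by no movement in 50 °C water. Means from triplicate sets.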

[10] = test system: Escherichia coli; test: Antibacterial activity against Escherichia coli NCIM 2065 after 18 hrs by disc diffusion method; format: functional; outline: as §4
[11] = test system: Candida albicans; test: Antifungal activity against Candida albicans MUCC 29 after 48 hrs by disc diffusion method; format: functional
Outline: (§6)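 Agar well diffusion on plates inoculated with spore suspension in normal saline from cultures on Sabouraud's broth. Wells punched and loaded with test samples or griseofulvin at 10 mg mL^-1, with DMSO as negative control. Incubated 48 h at 37 °C.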

[12] = test system: Candida albicans; test: Antifungal activity against Candida albicans MUCC 29 after 48 hrs by tube dilution method; format: functional
Outline: (§7)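 Tube dilution MIC as for bacteria (seven concentrations, 200–3.1 […]), with DMSO in place of DMF. Tubes inoculated with fungal culture and incubated 48 h at 37 °C. MIC read from presence or absence of growth.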

[13] = Growth inhibition of DLA cells at 3.91 ug/mL after 3 hrs; format: functional; conditions: Mus musculus; outline: as §2
[14] = Growth inhibition of EAC cells at 31.25 ug/mL after 3 hrs; format: functional; conditions: Mus musculus, Ehrlich; outline: as §2
[15] = test system: Eudrilus; test: Anthelmintic activity against Eudrilus sp. assessed as mean paralyzing time; format: functional; outline: as §5
[16] = test system: Pseudomonas aeruginosa; test: Antibacterial activity against Pseudomonas aeruginosa NCIM 2034 after 18 hrs by disc diffusion method; format: functional; outline: as §4
[17] = Growth inhibition of DLA cells at 7.81 ug/mL after 3 hrs; format: functional; conditions: Mus musculus; outline: as §2
[18] = Growth inhibition of DLA cells at 15.63 ug/mL after 3 hrs; format: functional; conditions: Mus musculus; outline: as §2
[19] = Growth inhibition of EAC cells at 62.5 ug/mL after 3 hrs; format: functional; conditions: Mus musculus, Ehrlich; outline: as §2
[20] = Growth inhibition of DLA cells after 3 hrs; format: functional; conditions: Mus musculus; outline: as §2
[21] = test system: Trichophyton benhamiae; test: Antifungal activity against Trichophyton mentagrophytes MUCC 665 after 48 hrs by disc diffusion method; format: functional, Arthroderma benhamiae; outline: as §6
[22] = test system: Aspergillus niger; test: Antifungal activity against Aspergillus niger MUCC 177 after 48 hrs by disc diffusion method; format: functional; outline: as §6
[23] = test system: Eudrilus; test: Anthelmintic activity against Eudrilus sp. assessed as mean death time; format: functional; outline: as §1
[24] = test system: Microsporum audouinii; test: Antifungal activity against Microsporum audouinii MUCC 545 after 48 hrs by tube dilution method; format: functional; outline: as §7
[25] = Growth inhibition of DLA cells at 62.5 ug/mL after 3 hrs; format: functional; conditions: Mus musculus; outline: as §2
[26] = Growth inhibition of EAC cells at 15.63 ug/mL after 3 hrs; format: functional; conditions: Mus musculus, Ehrlich; outline: as §2
[27] = test system: Microsporum audouinii; test: Antifungal activity against Microsporum audouinii MUCC 545 after 48 hrs by disc diffusion method; format: functional; outline: as §6
[28] = test system: Pontoscolex corethrurus; test: Anthelmintic activity against Pontoscolex corethrurus ICARBC 408 assessed as mean paralyzing time; format: functional; outline: as §5
[29] = test system: Staphylococcus aureus; test: Antibacterial activity against Staphylococcus aureus NCIM 2079 after 18 hrs by tube dilution method; format: functional; conditions: NCIM 2079, 18 h; outline: as §3
[30] = test system: Staphylococcus aureus; test: Antibacterial activity against Staphylococcus aureus NCIM 2079 after 18 hrs by disc diffusion method; format: functional; outline: as §4
[31] = test system: Trichophyton benhamiae; test: Antifungal activity against Trichophyton mentagrophytes MUCC 665 after 48 hrs by tube dilution method; format: functional, Arthroderma benhamiae; outline: as §7
[32] = Anthelmintic activity against Megascoplex konkanensis ICARBC 211 assessed as mean paralyzing time; format: functional; outline: as §5
[33] = Growth inhibition of EAC cells at 3.91 ug/mL after 3 hrs; format: functional; conditions: Mus musculus, Ehrlich; outline: as §2
[34] = Growth inhibition of EAC cells at 250 ug/mL after 3 hrs; format: functional; conditions: Mus musculus, Ehrlich; outline: as §2
[35] = Growth inhibition of EAC cells at 500 ug/mL after 3 hrs; format: functional; conditions: Mus musculus, Ehrlich; outline: as §2

Cc1cc2nc(-c3ccc(O)c(C(=O)NCC(=O)N[C@@H](Cc4c[nH]c5ccccc45)C(=O)NCC(=O)N[C@@H](Cc4cnc[nH]4)C(=O)O)c3)[nH]c2cc1C (X1-GWGH-OH)
Time [1]: 24.52 min | inhibition at 31.25 µg/mL [2]: 100% | MIC [3]: 6 µg/mL (≈ 8.34 µM) | inhibition zone (IZ) [4]: 14 mm | CC50 [5]: 12 µM | MIC [6]: 6 µg/mL (≈ 8.34 µM) | MIC [7]: 12.5 µg/mL (≈ 17.4 µM) | inhibition at 7.81 µg/mL [8]: 46.4% | TIME [9]: 0.289 h | inhibition zone (IZ) [10]: 18 mm | inhibition zone (IZ) [11]: 20 mm | MIC [12]: 6 µg/mL (≈ 8.34 µM) | inhibition at 3.91 µg/mL [13]: 44.7% | inhibition at 31.25 µg/mL [14]: 92.8% | Time [15]: 10.89 min | inhibition zone (IZ) [16]: 24 mm | inhibition at 7.81 µg/mL [17]: 60.5% | inhibition at 15.63 µg/mL [18]: 81.6% | inhibition at 62.5 µg/mL [19]: 100% | CC50 [20]: 6.15 µM | inhibition zone (IZ) [21]: 16 mm | inhibition zone (IZ) [22]: 16 mm | Time [23]: 19.83 min | MIC [24]: 6 µg/mL (≈ 8.34 µM) | inhibition at 62.5 µg/mL [25]: 100% | inhibition at 15.63 µg/mL [26]: 75% | inhibition zone (IZ) [27]: 11 mm | Time [28]: 12.22 min | MIC [29]: 12.5 µg/mL (≈ 17.4 µM) | inhibition zone (IZ) [30]: 10 mm | MIC [31]: 6 µg/mL (≈ 8.34 µM) | TIME [32]: 0.155 h | inhibition at 3.91 µg/mL [33]: 10.7%

O=c1[nH]cc(F)c(=O)[nH]1 [FLUOROURACIL]
inhibition at 31.25 µg/mL [2]: 100% | CC50 [5]: 90.5 µM | inhibition at 7.81 µg/mL [8]: 32.1% | inhibition at 3.91 µg/mL [13]: 42.1% | inhibition at 7.81 µg/mL [17]: 65.8% | inhibition at 15.63 µg/mL [18]: 73.7% | CC50 [20]: 37.4 µM | inhibition at 250 µg/mL [34]: 100% | inhibition at 62.5 µg/mL [25]: 100% | inhibition at 15.63 µg/mL [26]: 60.7% | inhibition at 500 µg/mL [35]: 100% | inhibition at 3.91 µg/mL [33]: 17.9%
